Data on twelve compounds can be found in ChEMBL document CHEMBL1126026, “Synthesis and biological activity of new dimers in the 7H-pyrido[4,3-c] carbazole antitumor series” (1992).

Experiment [1] relates to Calf thymus DNA. Description: Affinity constant for calf thymus DNA. Particulars: Bos taurus. The experiment is classed as nucleic-acid assay. Summed up: (§1)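 Fluorescence competition assay with ethidium dimer at 25 °C in 0.1 M Tris-HCl, 0.1 M NaCl buffer, pH 7.4. Calf thymus DNA (1.6 × 10⁻⁶ M base pairs) was equilibrated with ethidium dimer for 24 h, then measured with varied drug concentrations. Excitation was 540 nm and emission 610 nm. Bound dye per base pair was derived by the Gaugain method. Ka was fitted from computed versus experimental displacement curves.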

The species entered for experiment [2] is Mus musculus. Description: Maximal tolerated dose against DBA2 mice inoculated with L1210 cells was determined. Format: functional.
Experiment [3] is filed under the species Mus musculus. Briefly: Increase in life span, expressed as treated by control was determined in DBA2 mice inoculated with L1210 cells; NS denotes not significant. The experiment is classed as functional, organism-based. Summed up: (§2)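 DBA2 mice were inoculated with 10⁵ L1210 cells and treated. Increase in life span was reported as mean survival of treated over control × 100. Significance was assessed by Student's test.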

Experiment [4] relates to L1210. Briefly: Dose required to inhibit the cloning efficacy of L1210 cells to a factor of 0.37 after 24-h exposure to the compound. Format: functional, Mus musculus. Summed up: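 Exponentially growing L1210 cells were exposed to a range of drug concentrations for 24 h, then assessed by cloning. The dose reducing cloning efficiency to a factor of 0.37 was determined.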

Experiment [5] relates to L1210. Description: Dose required to inhibit growth of L1210 cells after 24-h exposure to the compound. The experiment is classed as functional. Particulars: Mus musculus, L1210, 24 h; read-out: ED50 (the source's name). Summed up: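 Exponentially growing L1210 cells were exposed to a range of drug concentrations for 24 h. The dose giving 50% growth inhibition was determined.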

Experiment [6] is filed under the species Mus musculus. Briefly: Optimal dose required against DBA2 mice inoculated with L1210 cells. The experiment is classed as functional. Summed up: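 DBA2 mice were inoculated with 10⁵ L1210 cells. The optimal dose (mg/kg) was the dose giving the greatest increase in life time of treated mice relative to controls.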
The species entered for experiment [7] is Mus musculus. Description: Increase in life span, expressed as treated by control was determined in DBA2 mice inoculated with L1210 cells. The experiment is classed as functional. Summed up:
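DBA2 mice inoculated with 10⁵ L1210 leukemia cells and treated with compound. Read-out was increase in life span as T/C × 100, the mean % survival of treated over control animals. Significance was tested by Student's test. Optimal dose in mg/kg was the dose that most extended the life time of treated mice.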

The species entered for experiment [8] is Mus musculus. Briefly: Increase in life span, expressed as treated by control was determined in DBA2 mice inoculated with L1210 cells; NM denotes not measurable due to weak solubility. Format: functional, organism-based. Summed up:
as §2

For experiment [9], the system named is Nucleic Acid. Briefly: Affinity constant against calf thymus DNA; NM denotes not measurable due to weak solubility. The experiment is classed as nucleic-acid assay. Particulars: Bos taurus. Summed up: as §1

Molecules are shown by their SMILES. Activity calls are given as the source filed them. No cut-off for these calls is given here.

In experiment [1], `COc1ccc2[nH]c3ccc4cc[n+](CCN5CCC(C6CCN(CC[n+]7ccc8ccc9[nH]c%10ccc(OC)cc%10c9c8c7)CC6)CC5)cc4c3c2c1` gave a Ka of 1e+07 M⁻¹.
The term MTD denotes the highest dose tested that stayed within the study's limit of toxicity. A word on the T/C: it is the result in the treated group divided by that in the control group, in per cent. For `COc1ccc2c(c1)c1c3c(ccc1n2C)CCN(CCN1CCC(C2CCN(CCN4CCc5ccc6c(c5C4)c4cc(OC)ccc4n6C)CC2)CC1)C3.CS(=O)(=O)O.CS(=O)(=O)O`, the MTD in [2] was determined as 10 mg/kg. Moreover, in [3], the T/C result is “inactive”. In experiment [4], this compound registered an ED37 of 0.6 µM. Also, the EC50 in experiment [5] was found to be 660 nM. The same compound displayed an OD in experiment [6] of 10 mg/kg. The same compound registered a Ka in [1] of 4e+07 M⁻¹.
In the case of `COc1ccc2[nH]c3ccc4cc[n+](CCN5CCC(C6CCN(CC[n+]7ccc8ccc9[nH]c%10ccc(OC)cc%10c9c8c7)CC6)CC5)cc4c3c2c1.CS(=O)(=O)O.CS(=O)(=O)O.CS(=O)(=O)[O-].CS(=O)(=O)[O-]`, the maximum tolerated dose (MTD) in [2] worked out at 10 mg/kg. Also, in experiment [4], the ED37 worked out at 0.02 µM. The T/C in [7] stood at 182%. For the same compound, the OD in experiment [6] was found to be 10 mg/kg.
In experiment [2], `COc1ccc2[nH]c3c(CN)cc4cc[n+](CCN5CCC(C6CCN(CC[n+]7ccc8cc(CN)c9[nH]c%10ccc(OC)cc%10c9c8c7)CC6)CC5)cc4c3c2c1.CS(=O)(=O)O.CS(=O)(=O)O.CS(=O)(=O)[O-].CS(=O)(=O)[O-]` came in with an MTD of 20 mg/kg. Besides, the T/C entry in experiment [3] was “inactive”. Besides, the ED37 in experiment [4] was determined as 0.066 µM. The EC50 in experiment [5] turned out to be 57 nM. In addition, the OD in experiment [6] was determined as 10 mg/kg. For the same compound, the Ka in experiment [1] stood at 2e+07 M⁻¹.
In the case of `COc1ccc2[nH]c3c(C(=O)O)cc4cc[n+](CCN5CCC(C6CCN(CC[n+]7ccc8cc(C(=O)O)c9[nH]c%10ccc(OC)cc%10c9c8c7)CC6)CC5)cc4c3c2c1.CS(=O)(=O)O.CS(=O)(=O)O.CS(=O)(=O)[O-].CS(=O)(=O)[O-]`, the ED37 in [4] is >0.8 µM. Besides, the T/C entry in [8] is on record as “Not measurable”. For the same compound, the EC50 in experiment [5] was > 800 nM. The Ka in experiment [1] worked out at 250000 M⁻¹.
Turning to `COc1ccc2[nH]c3c(C(=O)NCCN4CCC(C5CCN(CCNC(=O)c6cc7ccncc7c7c6[nH]c6ccc(OC)cc67)CC5)CC4)cc4ccncc4c3c2c1`, the MTD in [2] stood at 10 mg/kg. The T/C result in experiment [3] was “inactive”. Also, the ED37 in experiment [4] was found to be 30 µM. Also, in experiment [5], the EC50 was determined as 11000 nM. The OD in [6] worked out at 10 mg/kg. The compound also displayed a Ka in [1] of 2e+08 M⁻¹.
As to `COc1ccc2c(c1)c1c3c[n+](C)ccc3ccc1n2CCN1CCC(C2CCN(CCn3c4ccc(OC)cc4c4c5c[n+](C)ccc5ccc43)CC2)CC1.CS(=O)(=O)O.CS(=O)(=O)O.CS(=O)(=O)[O-].CS(=O)(=O)[O-]`, the MTD in experiment [2] was 5 mg/kg. For the same compound, the EC50 in [5] was determined as 900 nM. This compound gave a T/C in experiment [7] of 134%. The same compound came in with an OD in experiment [6] of 5 mg/kg. Also, the Ka in experiment [1] was > 1e+09 M⁻¹.
`COc1ccc2[nH]c3c(CNC(=O)[C@]4(O)O[C@H](CO)[C@H](O)[C@H]4O)cc4cc[n+](CCN5CCC(C6CCN(CC[n+]7ccc8cc(CNC(=O)[C@]9(O)O[C@H](CO)[C@H](O)[C@H]9O)c9[nH]c%10ccc(OC)cc%10c9c8c7)CC6)CC5)cc4c3c2c1`: the EC50 in [5] was 2150 nM. This compound had a Ka in experiment [1] of 3e+06 M⁻¹.
In turn, `COc1ccc2[nH]c3c(C)cc4cc[n+](CCN5CCC(C6CCN(CC[n+]7ccc8cc(C)c9[nH]c%10ccc(OC)cc%10c9c8c7)CC6)CC5)cc4c3c2c1.CS(=O)(=O)O.CS(=O)(=O)O.CS(=O)(=O)[O-].CS(=O)(=O)[O-]` registered an MTD in experiment [2] of 11 mg/kg. The compound also yielded an ED37 in [4] of 0.1 µM. Besides, in [5], the EC50 amounted to 370 nM. Also, the T/C in experiment [7] is on record as 172%. The OD in [6] stood at 7 mg/kg. Moreover, in experiment [1], the Ka was 5e+08 M⁻¹.
In the case of `COc1ccc2[nH]c3ccc4cc[n+](CCN5CCC(C6CCN(CC[n+]7ccc8ccc9[nH]c%10ccc(OC)cc%10c9c8c7)CC6)CC5)cc4c3c2c1.[Cl-].[Cl-]` [DITERCALINIUM CHLORIDE], the MTD in experiment [2] stood at 10 mg/kg. This compound registered an ED37 in experiment [4] of 0.024 µM. Besides, the EC50 in [5] worked out at 190 nM. In [7], this compound came in with a T/C of 182%. The same compound yielded an OD in experiment [6] of 10 mg/kg.
Regarding `COc1ccc2c(c1)c1c3cnccc3ccc1n2CCN1CCC(C2CCN(CCn3c4ccc(OC)cc4c4c5cnccc5ccc43)CC2)CC1.CS(=O)(=O)O.CS(=O)(=O)O`, in experiment [2], the MTD was found to be 10 mg/kg. In addition, the T/C entry in experiment [3] is “inactive”. The EC50 in experiment [5] came out at 600 nM. In experiment [6], this compound gave an OD of 10 mg/kg. In [1], this compound came in with a Ka of 1e+07 M⁻¹.
Take `COc1ccc2[nH]c3c(CNC(=O)[C@@H](N)CCC(=O)O)cc4cc[n+](CCN5CCC(C6CCN(CC[n+]7ccc8cc(CNC(=O)[C@@H](N)CCC(=O)O)c9[nH]c%10ccc(OC)cc%10c9c8c7)CC6)CC5)cc4c3c2c1.CS(=O)(=O)O.CS(=O)(=O)O.CS(=O)(=O)[O-].CS(=O)(=O)[O-]`: in experiment [9], the Ka entry is listed as “Not measurable”. The ED37 in [4] is >0.58 µM. For the same compound, the T/C entry in experiment [8] was “Not measurable”. For the same compound, in experiment [5], the EC50 stood at 460 nM.
